Consider 11 compounds from ChEMBL document CHEMBL1131123, “Extended aromatic furan amidino derivatives as anti-Pneumocystis carinii agents” (J Med Chem, 1998).

For series [1], the system named is Rattus norvegicus. The experiment in a line: In vivo evaluation of iv dosage of the Dicationic furans against Pneumocystis carinii in lung tissue of rats at 10 umol/kg/day. The series is classed as functional. Summed up: (§1)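 Immunosuppressed rat model of P. carinii pneumonia. Compounds are dosed intravenously. Read-out is cysts per g of lung tissue, compared against pooled saline-treated control rats (n = 125). Other details follow ref 2.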

Series [2] relates to Rattus norvegicus. The series can be described thus: In vivo evaluation of iv dosage of the furan dications against Pneumocystis carinii in lung tissue of rats at 22 umol/kg/day. Format: functional. Summed up: as §1
The test system of series [3] is Rattus norvegicus. The experiment in a line: In vivo evaluation of iv dosage of the Dicationic furans against Pneumocystis carinii in lung tissue of rats at 2 umol/kg/day. Format: functional. Summed up: as §1
Series [4] is described as follows: In vivo evaluation of iv dosage of the Dicationic furans against Pneumocystis carinii in rats measured 10 umol/kg/day. The series is classed as ADME, organism-based. As to conditions: rat. Summed up:
(§2)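 Intravenous dosing of test dications in immunosuppressed rats infected with P. carinii, following a previously described protocol. Infection is scored by lung cyst burden relative to pooled saline-control animals.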

Series [5] can be described thus: In vivo evaluation of iv dosage of the Dicationic furans against Pneumocystis carinii in rats measured 2 umol/kg/day. Conditions: rat. Format: ADME, organism-based. The gist of the method:
as §2

Series [6] deals with Rattus norvegicus. The series can be described thus: In vivo evaluation of iv dosage of the Dicationic furans against Pneumocystis carinii in lung tissue of rats at 0.2 umol/kg/day. The series is classed as functional. Summed up: as §1
In series [7] the test system is Rattus norvegicus. The experiment in a line: In vivo evaluation of iv dosage of the Dicationic furans against Pneumocystis carinii in lung tissue of rats at 1.1 umol/kg/day. Format: functional. Summed up:
as §1

Series [8] relates to Rattus norvegicus. The series can be described thus: In vivo evaluation of iv dosage of the Dicationic furans against Pneumocystis carinii in lung tissue of rats at 10.8 umol/kg/day. The series is classed as functional. Summed up: as §1
In series [9] the test system is Rattus norvegicus. The series can be described thus: In vivo evaluation of iv dosage of the Dicationic furans against Pneumocystis carinii in lung tissue of rats at 2.2 umol/kg/day. The series is classed as functional. The gist of the method:
as §1

Series [10] is described as follows: In vivo evaluation of iv dosage of the Dicationic furans against Pneumocystis carinii in rats measured 0.2 umol/kg/day. The series is classed as ADME, organism-based. Conditions: rat. Summed up: as §2
Series [11] can be described thus: In vivo evaluation of iv dosage of the Dicationic furans against Pneumocystis carinii in rats measured 1.1 umol/kg/day. The series is classed as ADME, organism-based. As to conditions: rat. Summed up: as §2
A short description of series [12]: In vivo evaluation of iv dosage of the Dicationic furans against Pneumocystis carinii in rats measured 10.8 umol/kg/day. The series is classed as ADME, organism-based. As to conditions: rat. Summed up: as §2
Series [13] is described as follows: In vivo evaluation of iv dosage of the Dicationic furans against Pneumocystis carinii in rats measured 2.2 umol/kg/day. Format: ADME, organism-based. As to conditions: rat. Summed up: as §2
Series [14] concerns Rattus norvegicus. The series can be described thus: In vivo evaluation of iv dosage of the Dicationic furans against Pneumocystis carinii in lung tissue of rats at 3.8 umol/kg/day. The series is classed as functional. Summed up: as §1
Series [15] concerns Rattus norvegicus. The series can be described thus: In vivo evaluation of iv dosage of the Dicationic furans against Pneumocystis carinii in lung tissue of rats at 0.03 umol/kg/day. The series is classed as functional. The gist of the method:
(§3)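 Immunosuppressed rat model of P. carinii pneumonia, with test compounds dosed intravenously per an earlier protocol. Read-out is cyst count per g of lung tissue, compared against pooled saline-treated controls.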

Series [16] has as its system Rattus norvegicus. The experiment in a line: In vivo evaluation of iv dosage of the Dicationic furans against Pneumocystis carinii in lung tissue of rats at 0.3 umol/kg/day. The series is classed as functional. Summed up:
as §3

For series [17], the system named is Rattus norvegicus. The series can be described thus: In vivo evaluation of iv dosage of the Dicationic furans against Pneumocystis carinii in lung tissue of rats at 13.3 umol/kg/day. The series is classed as functional. The gist of the method: as §3
The test system of series [18] is Rattus norvegicus. The experiment in a line: In vivo evaluation of iv dosage of the Dicationic furans against Pneumocystis carinii in lung tissue of rats at 2.7 umol/kg/day. The series is classed as functional. The gist of the method:
as §3

Series [19] can be described thus: In vivo evaluation of iv dosage of the Dicationic furans against Pneumocystis carinii in rats measured 0.03 umol/kg/day. The series is classed as ADME, organism-based. Conditions: rat. The gist of the method:
as §2

The nature of series [20]: In vivo evaluation of iv dosage of the Dicationic furans against Pneumocystis carinii in rats measured 0.3 umol/kg/day. The series is classed as ADME, organism-based. As to conditions: rat. The gist of the method:
as §2

Series [21] is described as follows: In vivo evaluation of iv dosage of the Dicationic furans against Pneumocystis carinii in rats measured 13.3 umol/kg/day. The series is classed as ADME, organism-based. Conditions: rat. Summed up:
as §2

The nature of series [22]: In vivo evaluation of iv dosage of the Dicationic furans against Pneumocystis carinii in rats measured 2.7 umol/kg/day. Format: ADME, organism-based. Conditions: rat. Summed up:
as §2

The subject of series [23] is Rattus norvegicus. The series can be described thus: In vivo evaluation of iv dosage of the Dicationic furans against Pneumocystis carinii in lung tissue of rats at 2.5 umol/kg/day. Format: functional. Summed up:
as §1

The test system of series [24] is Rattus norvegicus. The series can be described thus: In vivo evaluation of iv dosage of the furan dications against Pneumocystis carinii in lung tissue of rats at 7.1 umol/kg/day. Format: functional. Summed up:
as §1

Series [25] relates to Rattus norvegicus. The series can be described thus: In vivo evaluation of iv dosage of the Dicationic furans against Pneumocystis carinii in lung tissue of rats at 0.9 umol/kg/day. Format: functional. Summed up: as §1
For series [26], the system named is Rattus norvegicus. The series can be described thus: In vivo evaluation of iv dosage of the Dicationic furans against Pneumocystis carinii in lung tissue of rats at 1.9 umol/kg/day. Format: functional. The gist of the method: as §1
Series [27] relates to Rattus norvegicus. The experiment in a line: In vivo evaluation of iv dosage of the Dicationic furans against Pneumocystis carinii in lung tissue of rats at 9.4 umol/kg/day. Format: functional. Summed up: as §1
Series [28] in a line: In vivo evaluation of iv dosage of the Dicationic furans against Pneumocystis carinii in rats measured 0.9 umol/kg/day. The series is classed as ADME, organism-based. Conditions: rat. The gist of the method:
as §2

Series [29] can be described thus: In vivo evaluation of iv dosage of the Dicationic furans against Pneumocystis carinii in rats measured 1.9 umol/kg/day. Format: ADME, organism-based. Conditions: rat. The gist of the method: as §2
The test system of series [30] is Rattus norvegicus. The series can be described thus: In vivo evaluation of iv dosage of the Dicationic furans against Pneumocystis carinii in lung tissue of rats at 5 umol/kg/day. The series is classed as functional. Summed up:
as §1

The nature of series [31]: In vivo evaluation of iv dosage of the Dicationic furans against Pneumocystis carinii in rats measured 5 umol/kg/day. The series is classed as ADME, organism-based. As to conditions: rat. Summed up:
as §2

SMILES strings stand for the structures.

As for `CC(C)/N=C(\N)c1ccc(-c2ccc(-c3nc4cc(/C(N)=N\C(C)C)ccc4[nH]3)o2)cc1`, in the series with Rattus norvegicus [1], the Control amounted to 0.13%.

In the case of `Cl.N=C(N)c1ccc2[nH]c(-c3ccc(-c4nc5cc(C(=N)N)ccc5[nH]4)o3)nc2c1`, the Control in the series on Rattus norvegicus [1] was 1.8%.

Regarding `N=C(N)c1ccc(OCCCCCOc2ccc(C(=N)N)cc2)cc1` [PENTAMIDINE], the Control with Rattus norvegicus [2] was 1.82%.

As to `CC(C)/N=C(\N)c1ccc2[nH]c(-c3ccc(-c4nc5cc(/C(N)=N/C(C)C)ccc5[nH]4)o3)nc2c1.Cl`, the Control with Rattus norvegicus [1] was 0.11%; in the series on Rattus norvegicus [3] it was 31.77. The Toxicity in [4] and in series [5] was 0 each time.

As for `CC(C)NC(=N)c1ccc(-c2ccc(-c3ccc(C(=N)NC(C)C)cc3)o2)cc1`, the Control is recorded as 201.74% in the series on Rattus norvegicus [6], 14% in the series with Rattus norvegicus [7], 0.24% in the series with Rattus norvegicus [8] and 10.04% in the series on Rattus norvegicus [9]. Further, the Toxicity in series [10], in [11], in series [12] and in [13] was 0 throughout.

For the compound `Cl.N=C(NC1CCCC1)c1ccc2[nH]c(-c3ccc(-c4nc5cc(C(=N)NC6CCCC6)ccc5[nH]4)o3)nc2c1`, the Control in the series with Rattus norvegicus [14] is recorded as 53.81%.

For `N=C(N)c1ccc(-c2ccc(-c3ccc(C(=N)N)cc3)o2)cc1` [FURAMIDINE], the Control in the series on Rattus norvegicus [15] is listed as 26.23%; in the series on Rattus norvegicus [16] it was 6.42%; with Rattus norvegicus [17] it was 0.73%; in the series with Rattus norvegicus [18], 6.74%. Besides, the Toxicity in [19], in series [20], in series [21] and in series [22] was 0 each time.

The compound `N=C(NC1CCCC1)c1ccc(-c2ccc(-c3nc4cc(C(=N)NC5CCCC5)ccc4[nH]3)o2)cc1` displayed a Control with Rattus norvegicus [23] of 0.82%.

In the series on Rattus norvegicus [24], `Cl.N=C(N)c1ccc2[nH]c(-c3ccc(-c4ccc(-c5ccc(-c6nc7cc(C(=N)N)ccc7[nH]6)cc5)o4)cc3)nc2c1` came in with a Control of 180%.

`N=C(NC1CCCC1)c1ccc(-c2ccc(-c3ccc(C(=N)NC4CCCC4)cc3)o2)cc1`: the Control with Rattus norvegicus [6] was 111.65%; in the series on Rattus norvegicus [25], 0.13%; in the series with Rattus norvegicus [26] it was 0.09%; in the series with Rattus norvegicus [27], 0.04%. The Toxicity in [10], in [28] and in [29] was 0 in each case.

`N=C(N)c1ccc(-c2ccc(-c3nc4cc(C(=N)N)ccc4[nH]3)o2)cc1` showed a Control with Rattus norvegicus [30] of 50.98%. In series [31], this compound had a Toxicity of 0.
